Measured values as given in ChEMBL document CHEMBL4334463, “Free Ligand 1D NMR Conformational Signatures To Enhance Structure Based Drug Design of a Mcl-1 Inhibitor (AZD5991) and Other Synthetic Macrocycles” (J Med Chem, 2019).

Experiments:
[1] = Lipophilicity, logD of the compound at pH 7.4; format: physicochemical; details: buffer
How it was run: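 Shake-flask partitioning to determine logD, with the aqueous phase at pH 7.4.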

[2] = target: T1, B-cell lymphoma 6 protein (Homo sapiens, UniProt P41182); assay: Inhibition of Bcl6 (unknown origin) by TR-FRET assay
[3] = target: T2, Induced myeloid leukemia cell differentiation protein Mcl-1 (Homo sapiens, UniProt Q07820); assay: Inhibition of Mcl1 (unknown origin) by TR-FRET assay
Target sequence in this assay (Q07820 whole entry): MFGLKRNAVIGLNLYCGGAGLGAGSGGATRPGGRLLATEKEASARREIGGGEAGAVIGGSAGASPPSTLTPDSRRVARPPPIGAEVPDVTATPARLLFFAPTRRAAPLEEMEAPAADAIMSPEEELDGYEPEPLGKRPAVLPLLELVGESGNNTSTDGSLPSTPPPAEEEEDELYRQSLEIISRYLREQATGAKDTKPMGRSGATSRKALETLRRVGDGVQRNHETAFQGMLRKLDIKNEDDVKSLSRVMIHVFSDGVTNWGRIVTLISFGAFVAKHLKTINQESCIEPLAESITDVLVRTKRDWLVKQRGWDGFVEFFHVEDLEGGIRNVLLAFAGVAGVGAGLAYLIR

[4] = target: T2, Induced myeloid leukemia cell differentiation protein Mcl-1; assay: Binding affinity to Mcl-1 (unknown origin) by SPR assay
Target sequence in this assay (Q07820 whole entry, looked up): as the sequence (Q07820 whole entry) above

[5] = target: T2, Induced myeloid leukemia cell differentiation protein Mcl-1
Target sequence in this assay (Q07820 whole entry): as above

[6] = target: T1, B-cell lymphoma 6 protein

| Structure (SMILES) | logD [1] | Ki [3] | further results |
| --- | --- | --- | --- |
| C[C@@H]1CCCCN(C)c2cc(n3ncc(C#N)c3n2)Nc2cc3c(c(c2)O1)N(C)C(=O)CC3 | 4 |  | IC50 [2]: 25 nM |
| CN1CCCN[C@@H](Cc2ccc(Cl)cc2)CC(=O)N[C@H]2CCc3ccccc3N(CC(=O)N[C@H](Cc3ccc(Cl)c(Cl)c3)CC1=O)C2=O | 4.3 | 155 nM |  |
| Cc1cc(CSCc2nn(C)c(C)c2-c2cccc3c(CCCOc4cccc5ccccc45)c(C(=O)O)[nH]c23)nn1C | 4.2 |  |  |
| CC1CCN[C@@H](Cc2ccc(Cl)cc2)CC(=O)N[C@H]2CCc3ccccc3N(CC(=O)N[C@H](Cc3ccc(Cl)c(Cl)c3)CC(=O)N1C)C2=O (stereo in doubt; 12) |  | 300 nM |  |
| Cc1nn(C)c(C)c1-c1cccc2c(CCCOc3cccc4ccccc34)c(C(=O)O)[nH]c12 | 3.6 | 290 nM | Kd [4]: 480 nM |
| N#Cc1cnn2c(Nc3ccc4c(c3)CCC(=O)N4)cc(N3CCC[C@H]3CC(=O)O)nc12 | -0.4 |  |  |
| N#Cc1cnn2c(Nc3ccc4c(c3)CCC(=O)N4)cc(N3CCC[C@H]3CO)nc12 | 2.3 |  |  |
| CN1CCCN[C@@H](Cc2ccc(S(C)(=O)=O)cc2)CC(=O)N[C@H]2CCc3ccccc3N(CC(=O)N[C@H](Cc3ccc(Cl)c(CCc4ccccc4)c3)CC1=O)C2=O | 4.1 |  | T1/2 [5]: 0.3 min |
| CN1CCCCCOc2cc(cc3c2N(C)C(=O)CC3)Nc2cc1nc1c(C#N)cnn21 | 3.6 |  | IC50 [2]: 190 nM |
| C[C@@H]1CCN(C)C(=O)C[C@@H](Cc2ccc(Cl)c(Cl)c2)NC(=O)CN2C(=O)[C@H](CCc3ccccc32)NC(=O)C[C@H](Cc2ccc(Cl)cc2)N1 |  | 739 nM |  |
| CC1CCN[C@@H](Cc2ccc(Cl)cc2)CC(=O)N[C@H]2CCc3ccccc3N(CC(=O)N[C@H](Cc3ccc(Cl)c(Cl)c3)CC(=O)N1C)C2=O (stereo in doubt; 11) |  | 4960 nM |  |
| C[C@H]1CCN(C)C(=O)C[C@@H](Cc2ccc(Cl)c(Cl)c2)NC(=O)CN2C(=O)[C@H](CCc3ccccc32)NC(=O)C[C@H](Cc2ccc(Cl)cc2)N1 |  | 48 nM |  |
| N#Cc1cnn2c3cc(nc12)N1C[C@H](C[C@H]1CO)OC/C=C/COc1cc(cc2c1NC(=O)CC2)N3 | 2.2 |  | T1/2 [6]: 2 min |
| N#Cc1cnn2c3cc(nc12)N1CC[C@@H](C1)OC/C=C/COc1cc(cc2c1NC(=O)CC2)N3 | 2.4 |  |  |
| O=C1C[C@@H](Cc2ccc(Cl)c(Cl)c2)NC(=O)CN2C(=O)[C@H](CCc3ccccc32)NC(=O)C[C@H](Cc2ccc(Cl)cc2)NCCCN1 | 3.7 | 5210 nM |  |
| CNC(=O)C[C@@H](Cc1ccc(Cl)c(Cl)c1)NC(=O)CN1C(=O)[C@@H](NC(=O)C[C@@H](N)Cc2ccc(Cl)cc2)CCc2ccccc21 | 3.8 | 1990 nM |  |
